High-throughput results (PubChem)
A selection: hits, their analogues and other compounds. The true share with any hit is near 12%.
Arbovirus anti – antivirals against arbovirus infection; arbovirus infection cell-based antiviral screen; inhibition, % at 10 µM; hit rate 0.37% among 200,000; AID 1251; in the data active = inhibition above about 30%
PKD1 kinase inh – blocks activity of human protein kinase D1 | Q15139 | PKD1 kinase fluorescence polarization assay | inhibition, % (no concentration beside the values) | hit rate 0.056% among 200,000 | AID 797
Wee1 stabilizer – blocks degradation of human Wee1 kinase; HeLa Luc-Wee1K328M stability, luciferase luminescence; 100% = proteasome inhibitor MG132 effect; reporter increase, % at 5 µM; hit rate 1.2% among 220,000; AID 1321;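 active = activation above the mean of all tested compounds plus 3 SD, set per screening run, cut at about 8.8% in these data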;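 note: cells exposed to compound for 20 h before luminescence read; 0% = DMSO alone and 100% = MG132 at 30 µM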
L major viab – Leishmania major promastigote growth inhibition. Leishmania major promastigotes, resazurin fluorescence viability. inhibition, % at 10 µM. hit rate 9% among 200,000. AID 1063;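 note: promastigotes grown with compound for 44 hours at 28 °C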
Rad51 HR inh – Rad51 (human) homologous recombination inhibition. inhibition, % at 10 µM. hit rate 0.085% among 200,000. AID 1385. Q06609. hRad51 DNA strand exchange, fluorescence dequenching;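 active = inhibition above 40% at the single screening dose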;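 note: 0% = DMSO control wells and 100% = blanks with heterologous ssDNA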
Target sequence (Q06609 whole entry, looked up): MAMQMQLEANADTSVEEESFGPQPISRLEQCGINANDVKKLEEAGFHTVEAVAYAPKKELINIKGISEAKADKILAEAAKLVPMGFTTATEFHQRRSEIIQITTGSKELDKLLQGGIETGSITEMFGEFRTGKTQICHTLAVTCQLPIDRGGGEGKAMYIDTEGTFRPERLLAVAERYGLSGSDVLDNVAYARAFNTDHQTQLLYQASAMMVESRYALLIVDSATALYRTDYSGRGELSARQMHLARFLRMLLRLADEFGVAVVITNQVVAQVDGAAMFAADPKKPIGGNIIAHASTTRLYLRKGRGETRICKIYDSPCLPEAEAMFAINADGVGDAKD
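Assay system: Human Rad51 nucleoprotein filaments preassembled on unlabelled ssDNA | Reagent: Donor/quencher-labelled 47-bp dsDNA substrate | Doses: One concentration, 10 µM final | Times: 37 °C 15-min filament assembly, 30-min compound preincubation, 15-min exchange | Technique: Fluorescein emission 520 nm, excitation 485 nm | Benchmarks: Plate control and blank wells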
CHOP inhibitor – blocks CHOP induction under ER stress. hit rate 3.8% among 220,000. CHO-K1 CHOP-promoter luciferase, tunicamycin-induced, 15-18 h. AID 2732. inhibition, % at 10 µM;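 active = compounds that reduced the stress-induced luciferase reporter signal by more than about 70% of percent inhibition, limit read from the data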;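 note: 0% = tunicamycin plus vehicle and 100% = wells without tunicamycin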
An asterisk follows results filed as active. Cut-off read from the data, not from the text of the source, unless noted: active = inhibition above about 50%; inactive = the rest.

`Cc1nn(-c2ccccc2)c(Cl)c1CN(C(=O)CCl)c1cccc2ccccc12` gave Arbovirus anti -34.0, PKD1 kinase inh 2.7, Wee1 stabilizer -2.6, L major viab 98.7* and CHOP inhibitor -70.5.
COc1ccc(CCNC(=O)CSc2ccccc2)cc1OC was read as Arbovirus anti -4.6, PKD1 kinase inh -2.9, Wee1 stabilizer -1.6, L major viab 1.8, Rad51 HR inh -3.0 and CHOP inhibitor -10.0.
CC(C)NC(=S)N/N=C/C1=CCC2CC1C2(C)C (stereo unspecified) was read as Arbovirus anti 27.9, PKD1 kinase inh -5.6, Wee1 stabilizer 1.9, L major viab 99.7*, Rad51 HR inh -4.9 and CHOP inhibitor 72.0*.
Screening CC(C)CNC(=O)CN(C)S(=O)(=O)c1ccc(F)cc1 returned Arbovirus anti 0.5, PKD1 kinase inh 22.4, Wee1 stabilizer -1.9, L major viab -4.4 and CHOP inhibitor -4.6.
For O=C(COC(=O)CN1C(=O)C2CCCCC2C1=O)Nc1ccc(S(=O)(=O)N2CCOCC2)cc1 (stereo unspecified) the results were Arbovirus anti 5.2, PKD1 kinase inh 3.9, Wee1 stabilizer -0.9, L major viab 56.6*, Rad51 HR inh 9.3 and CHOP inhibitor 13.3.
COc1cccc(CN2CCN(C3CCN(c4ccccc4C)CC3)CC2CCO)c1 (stereo unspecified) was read as Arbovirus anti -6.4, PKD1 kinase inh 1.8, Wee1 stabilizer -0.9, L major viab 92.4*, Rad51 HR inh 0.8 and CHOP inhibitor 31.4.
`O=C(C1CCCN(Cc2ccccc2Br)C1)N1CCCCC1` (stereo unspecified) gave Arbovirus anti 1.5, PKD1 kinase inh -15.3, Wee1 stabilizer 10.5*, L major viab 45.5, Rad51 HR inh 1.4 and CHOP inhibitor 14.9.
CCCCCCSc1ncc(C#N)c(N)n1 was read as Arbovirus anti 10.1, PKD1 kinase inh -9.0, Wee1 stabilizer -1.4, L major viab 2.8, Rad51 HR inh 6.3 and CHOP inhibitor 83.7*.
For Cc1cc2c(sc3c(C)ccc(C)c32)c(C)n1 the results were Wee1 stabilizer 3.9, Rad51 HR inh 13.1 and CHOP inhibitor 20.0.
`Cc1onc(-c2c(F)cccc2Cl)c1C(O)c1ccc(F)cc1` (stereo unspecified) gave Wee1 stabilizer -0.5, Rad51 HR inh 12.9 and CHOP inhibitor 6.7.
For O=C(c1cccc(S(=O)(=O)NCc2ccccc2)c1)N1CCN(Cc2ccccc2)CC1 the results were Arbovirus anti 24.5, PKD1 kinase inh -8.2, Wee1 stabilizer 0.9, L major viab 11.7, Rad51 HR inh 1.7 and CHOP inhibitor 25.0.
Screening CC(C)(C)CC(=O)Nc1nnc(C(F)(F)F)s1 returned Arbovirus anti 11.2, PKD1 kinase inh 5.7, Wee1 stabilizer -2.9, L major viab 7.6, Rad51 HR inh 0.5 and CHOP inhibitor 30.2.
`CCNc1nc(NCC)n2c(SCC(=O)Nc3ccccc3[N+](=O)[O-])nnc2n1` gave Arbovirus anti 3.1, PKD1 kinase inh -12.4, Wee1 stabilizer -1.1, L major viab -7.5, Rad51 HR inh 5.1 and CHOP inhibitor 21.1.
Screening COc1ccc(C(=O)COC(=O)c2ccc(OC)c(OC)c2)cc1OC returned Arbovirus anti -6.9, PKD1 kinase inh -7.4, Wee1 stabilizer 0.1, L major viab -2.1, Rad51 HR inh 2.3 and CHOP inhibitor 75.3*.
O=C(CCCn1c(=O)[nH]c2ccc(Br)cc2c1=O)NCc1ccc(Cl)cc1 was read as Arbovirus anti -5.8, PKD1 kinase inh 1.1, Wee1 stabilizer 4.8, L major viab -3.3, Rad51 HR inh -9.0 and CHOP inhibitor 42.2.
Screening C=CCn1c(SCC(=O)NCC2CCCO2)nc2scc(-c3ccco3)c2c1=O (stereo unspecified) returned Arbovirus anti -2.9, PKD1 kinase inh 0.8, Wee1 stabilizer 2.8, L major viab 4.3 and CHOP inhibitor 40.8.
O=C(CCCc1ccccc1)NCc1ccc(F)cc1 was read as Arbovirus anti -4.0, PKD1 kinase inh -12.1, Wee1 stabilizer 3.8, L major viab 31.9, Rad51 HR inh -0.5 and CHOP inhibitor -20.3.
`COC(=O)c1cc([N+](=O)[O-])c(-n2ccnc2)c([N+](=O)[O-])c1` gave Arbovirus anti 7.4, PKD1 kinase inh -13.5, Wee1 stabilizer -1.1, L major viab 37.4, Rad51 HR inh -2.8 and CHOP inhibitor 89.5*.
O=C(N/N=C/c1ccc(-c2cccc(C(F)(F)F)c2)o1)c1ccccc1O was read as Arbovirus anti -41.8, PKD1 kinase inh -1.2, Wee1 stabilizer -0.9, L major viab 97.9*, Rad51 HR inh 4.5 and CHOP inhibitor 89.9*.
For O=C(OCc1cccc(F)c1)c1ccc2c(=O)n3c(nc2c1)CCC3 the results were Wee1 stabilizer -1.2, Rad51 HR inh 19.9 and CHOP inhibitor 14.2.
For CC(OC(=O)Cc1n[nH]c(=O)c2ccccc12)C(=O)Nc1cccc([N+](=O)[O-])c1 (stereo unspecified) the results were Arbovirus anti 7.6, PKD1 kinase inh -7.0, Wee1 stabilizer -0.4, L major viab -2.3, Rad51 HR inh 0.5 and CHOP inhibitor 2.0.
For CS(=O)(=O)N(CC(=O)Nc1cccc([N+](=O)[O-])c1)c1ccccc1F the results were Arbovirus anti 10.7, PKD1 kinase inh -1.3, Wee1 stabilizer 1.0, L major viab 10.3, Rad51 HR inh 1.0 and CHOP inhibitor -2.9.
For S=C(Nc1ccc(Br)cc1Cl)Nn1cnnc1 the results were Arbovirus anti -4.8, PKD1 kinase inh -2.6, Wee1 stabilizer -2.6, L major viab -8.1 and CHOP inhibitor 21.4.
For O=[N+]([O-])c1ccc(/C=N/Nc2nc(N3CCCCC3)nc(N3CCCCC3)n2)cc1 the results were Arbovirus anti -15.8, PKD1 kinase inh -5.6, Wee1 stabilizer 2.3, L major viab 53.5*, Rad51 HR inh -64.5 and CHOP inhibitor 62.2.
Screening COc1cc(-c2ccc(NC(=O)CN3CCCCC3)c(OC)c2)ccc1NC(=O)CN1CCCCC1 returned PKD1 kinase inh -5.2, Wee1 stabilizer 8.9* and L major viab -3.5.
For Clc1ccc(-n2ncc3c(N4CCCC4)ncnc32)cc1 the results were Arbovirus anti -2.8, PKD1 kinase inh -3.6, Wee1 stabilizer 3.4, L major viab 20.4 and CHOP inhibitor 78.0*.
O=C(c1ccccc1)c1c[nH]c(C(=O)NCc2cccnc2)c1 was read as Arbovirus anti 2.4, PKD1 kinase inh 1.6, Wee1 stabilizer -4.1, L major viab 1.9 and CHOP inhibitor 10.3.
Cn1c(-c2c(N)n(CCCc3ccccc3)c3nc4ccccc4nc23)nc2ccccc21 was read as Arbovirus anti -27.7, PKD1 kinase inh -7.1, Wee1 stabilizer 1.0, L major viab 97.8*, Rad51 HR inh -6.8 and CHOP inhibitor -4.3.
For COc1ccc(N2CS(=O)CC2=O)cc1 (stereo unspecified) the results were Arbovirus anti -0.3, PKD1 kinase inh 2.3, Wee1 stabilizer -1.9, L major viab -3.7, Rad51 HR inh -52.7 and CHOP inhibitor -2.2.
COc1ccc(COC(=O)N/N=C(\C)CC(=O)Nc2ccc(Cl)cn2)cc1 was read as Wee1 stabilizer -4.3 and CHOP inhibitor 27.7.
